JMJD2C inh: inhibitors of GASC-1 histone demethylase, primary screen, biochemical, fluorescence, DELFIA europium. GST-JMJD2C(1-420) H3K9me3 demethylation. inhibition, % at 2.35 µM. actives 0.069% (n = 330,000);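 active = more than half of a compound's replicate wells show inhibition beyond 50%, single wells judged on their own value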;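 also: signal counts dimethyl H3K9 product captured on neutravidin plate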
Target sequence (Q9H3R0 1-420 limits assumed): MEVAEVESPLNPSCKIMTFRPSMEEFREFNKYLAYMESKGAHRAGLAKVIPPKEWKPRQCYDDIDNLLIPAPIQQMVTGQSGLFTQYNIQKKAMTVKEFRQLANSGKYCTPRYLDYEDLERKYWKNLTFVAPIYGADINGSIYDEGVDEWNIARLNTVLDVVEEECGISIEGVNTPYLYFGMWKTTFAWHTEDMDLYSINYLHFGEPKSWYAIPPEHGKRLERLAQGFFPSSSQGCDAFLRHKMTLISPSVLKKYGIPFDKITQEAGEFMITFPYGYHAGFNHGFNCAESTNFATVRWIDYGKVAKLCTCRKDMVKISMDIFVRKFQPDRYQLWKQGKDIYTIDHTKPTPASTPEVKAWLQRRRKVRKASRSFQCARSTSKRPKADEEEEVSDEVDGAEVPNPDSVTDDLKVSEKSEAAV
GRIN3A LBD mod: binders of NR3A ligand-binding domain, primary screen, biophysical, differential scanning fluorimetry, uHTS; Glutamate receptor ionotropic, NMDA 3A (GRIN3A) ligand-binding domain; NR3A LBD differential scanning fluorimetry, Tm shift; 0% = protein alone, 100% = glycine-bound protein; Tm shift relative to glycine control, % at 25 µM; actives 2.5% (n = 340,000); AID 1259313, 2017;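 active = melting temperature shift of at least 10% of the positive control shift, at one fixed dose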
T cell modulator: modulators of CD8 T cell-vesicle binding, primary screen, mouse 2C CD8+ T cells, flow cytometry; 2C CD8+ T cell-vesicle binding; hits give low values; response (vesicle binding), % at 7 µM; actives 0.068% (n = 330,000); AID 2052, 2009;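 active = response, share of CD8 T cells binding vesicles, and their 90th percentile fluorescence all below set limits, cut at about 80% in these data, passing the limit was not always enough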;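 also: values below 100% mean blocked vesicle binding to the CD8+ T cells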
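Incubation: binding step 1.5 h, 37 °C, antibody labelling 20 min, ice; system: murine 2C transgenic CD8+ T lymphocytes; technique: cytometric PE anti-B7-1 and Alexa647 anti-CD8 signals after 1% paraformaldehyde fixation; also added: QL9-charged Drosophila Ld/ICAM-1/B7-1 vesicles; control set: naked versus QL9-loaded vesicles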
Rtt109 Vps75: inhibitors of C. albicans Rtt109/Vps75 HAT, primary screen, biochemical, ThioGlo CoA-SH fluorescence, plate reader. Histone acetyltransferase RTT109 (Candida albicans (strain SC5314 / ATCC MYA-2876)), …. purified Rtt109/Vps75, 4 h. actives 0.16% (n = 330,000). AID 540336, 2011. inhibition, % at 34.9 µM;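 active = inhibition of at least 50% in every replicate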
Numbers stand for hits; 0 = inactive; - = no result shown. Sampled rows, rich in hits. Any-hit rate of the full collection: about 2.8%.

SMILES	JMJD2C inh	GRIN3A LBD mod	T cell modulator	Rtt109 Vps75
N#CCCN(CCC#N)S(=O)(=O)c1ccc(C(=O)Nc2nc(-c3ccccc3)c(C(=O)c3ccccc3)s2)cc1	0	12	0	0
C=CCN1C(=O)[C@@H]2Cc3c([nH]c4ccccc34)C(c3cc(OC)c(OC)c(OC)c3)N2C1=S (stereo not given in full)	0	0	0	0
CN(C(=O)c1ccc(NC(=O)C2CCCN(C(=O)OC(C)(C)C)C2)cc1)C1CCC1 (stereo not given)	-	0	0	0
CCOC(=O)c1cnc(-c2ccccc2)nc1Oc1cccc(Cl)c1	0	14.0	0	0
O=C(NC(=S)Nc1ccccc1Br)C1CCCC1	0	0	0	0
N#CCC(=O)N/N=C/c1cn(Cc2ccc(Cl)c(Cl)c2)c2ccccc12	0	30.9	0	0
Fc1ccc(-c2ccc(Nc3cccc(F)c3)nn2)cc1	0	30.2	0	0
CCOC(=O)c1cnc2ccc(OCC)cc2c1NCc1ccccc1OC	0	20	0	0
CCOc1nc(-c2ccccc2)ncc1Oc1ccccc1	0	0	0	-
CC(C)NC(=O)N(C)C[C@H]1Oc2c(NC(=O)C3CC3)cccc2C(=O)N([C@H](C)CO)C[C@@H]1C	0	0	0	0
COc1ccc(Cn2c(SCc3cc(C)ccc3C)nc3cc(OC)c(OC)cc3c2=N)cc1	0	0	0	0
CCn1c(C)nnc1SCC(=O)NC1CCCC1	0	0	0	0
O=C(COc1ccc2ccccc2c1Br)NNC(=O)Nc1ccccc1	0	10	0	0
CN(C(=O)c1ccc(NC(=O)C2CCCN(C(=O)OC(C)(C)C)C2)cc1)C1CCCCC1 (stereo not given)	0	0	0	0
CCN(C(=O)CSc1nc(C)nc2sc(C)c(C)c12)C1CCS(=O)(=O)C1 (stereo not given)	0	0	0	0
CCc1ccc(CN2CCCC(CNC(=O)c3cccc(OC)c3OC)C2)cc1 (stereo not given)	0	0	0	0
COc1ccc(/C=C/C(=O)OCc2csc(-c3ccccc3)n2)cc1OC	0	18	0	0
O=C(COC(=O)/C=C/c1cccs1)Nc1ccc(F)cc1	-	16	0	0
O=C(O)c1ccc(N/N=C/c2ccc(-c3cccc(Cl)c3)o2)cc1	0	0	0	0
Nc1ccc2c(c1)C(=O)c1cc(Cl)c(Cl)cc1-2	-	41	-	0
Cc1ccc(C(=O)NCC(=O)OCC(=O)Nc2ccc3[nH]c(=O)[nH]c3c2)cc1	0	0	0	0
O=C(OCC(=O)c1c[nH]c2ccccc12)c1ccc([N+](=O)[O-])s1	0	0	0	0
COc1ccccc1-c1nnc(SCC(=O)NCc2c(C)c(Cl)cc(C(C)C)c2O)o1	0	23	0	-
CC(=O)c1ccc(OCC(=O)OCC(=O)NCc2ccco2)cc1	0	0	0	0
COc1ccc(Cn2c(SCc3ccc(C)cc3)nc3cc(OC)c(OC)cc3c2=N)cc1Cl	0	0	0	0
SMILES	JMJD2C inh	GRIN3A LBD mod	T cell modulator	Rtt109 Vps75
Cc1[nH]c2ccccc2c1N=Nc1ccc(F)cc1	0	25	0	0
C=CCN(c1ccccc1OC)S(=O)(=O)c1cccc(C(=O)OCC(=O)c2c[nH]c3ccccc23)c1	0	29	0	0
CC(=O)Nc1cccc(NC(=O)CSc2nnc(NC(=O)c3ccco3)s2)c1	0	11	0	0
O=C(Nc1ccccc1)OCCNC(=O)c1cccc(Br)c1	0	0	0	0
CN(C)CC/C=C1/c2ccccc2Sc2ccc(Cl)cc21	0	0	0	0
O=C(NCC1CCN(Cc2ccc(F)cc2)CC1)Nc1cc(F)ccc1F	0	10	0	0
Cc1cc(NC(=O)COC(=O)c2ccc([N+](=O)[O-])cc2Cl)no1	0	0	0	0
O=C(CNC(=O)CNC(=O)c1ccc(Cl)cc1Cl)NCc1cccc(Cl)c1	0	0	0	0
CC1CCC2(CC1)NC(=O)N(CC(=O)Nc1ccc(C(N)=O)cc1)C2=O (stereo not given)	0	0	0	0
NC(=O)c1ccc(NS(=O)(=O)c2ccc3ccccc3c2)cc1	0	11.9	0	0
Cc1ccc(F)cc1NC(=O)c1ccc(NS(=O)(=O)c2ccc(Br)s2)cc1	0	16.3	0	0
COc1ccc(Br)cc1/C=C/C(=O)Nc1ccc2ccccc2c1	0	15	0	0
CC(Sc1ccc([N+](=O)[O-])cn1)C(=O)Nc1nccs1 (stereo not given)	0	0	0	0
COc1ccc(C(c2nnnn2C2CCCC2)N2CCC(C(N)=O)CC2)c(OC)c1 (stereo not given)	0	14	-	0
Cc1cccc(NS(=O)(=O)c2ccc(NC(=O)CN(c3cc([N+](=O)[O-])ccc3C)S(C)(=O)=O)cc2)c1	0	22	0	-
CCNC(=O)CN(c1ccc(F)cc1)S(=O)(=O)c1ccc2c(c1)OCCO2	-	0	0	0
Cc1ccc2nc(SCC(=O)c3c[nH]c4ccccc34)[nH]c2c1	0	14.8	0	0
Cc1nc2sc(C(c3cccc(F)c3)N3CCC(C)CC3)c(O)n2n1 (stereo not given)	0	0	0	0
CCC(=O)Nc1cccc(C(=O)/C=C/c2cc(Br)ccc2OC)c1	0	0	0	0
O=C(Nc1ccc([N+](=O)[O-])cc1)Nc1ccc(OC(F)F)c(Cl)c1	0	14.8	0	0
CCN(CC)S(=O)(=O)c1ccc(Oc2ccccc2)cc1	0	13	0	0
Cc1cccc(C(=O)Oc2ccc(/C=N/O)cc2)c1	0	0	0	0
Cc1cccc(NC(=S)NC(NC(=O)OCc2ccccc2)C(Cl)(Cl)Cl)c1 (stereo not given)	0	27	0	0
COc1ccc(C)cc1NS(=O)(=O)c1ccc(NS(=O)(=O)c2ccc(NC(C)=O)cc2)cc1	0	0	0	0
O=[N+]([O-])c1ccc(NC(=S)NCCc2ccc(F)cc2)cc1	0	30.2	0	0
SMILES	JMJD2C inh	GRIN3A LBD mod	T cell modulator	Rtt109 Vps75
Nc1ccc2c(c1)C(=O)c1cc([N+](=O)[O-])ccc1-2	-	25	-	0
CCN1C(=NCCOC)N[C@@H](c2ccccc2)[C@H](C(=O)OC)[C@H]1C	0	0	0	0
COc1ccc2c(Cl)c(C(=O)N/N=C/c3ccc4c(c3)OCO4)sc2c1	0	19	0	0
CN(C)c1ccc(C(CNS(=O)(=O)c2ccc(F)c(F)c2)c2c[nH]c3ccccc23)cc1 (stereo not given)	0	23	0	0
O=C(CN(C1CC1)S(=O)(=O)c1ccc(S(=O)(=O)NC2CCCCC2)cc1)Nc1ccccc1	-	0	-	0
S=C(NCc1ccco1)Nc1ccc(Cl)c(Cl)c1	0	11	0	0
Cc1ccc(-n2c(SCC(N)=O)nc3c(c2=O)C2(CCCC2)Cc2ccccc2-3)cc1	0	13.1	0	0
Cc1ccc2[nH]c(=O)c(NC(N)=S)nc2c1	0	11	-	0

Source: PubChem BioAssay (several laboratories)
